In ChEMBL document CHEMBL3758180, “Synthesis of mixed MOR/KOR efficacy cyclic opioid peptide analogs with antinociceptive activity after systemic administration” (Eur J Med Chem, 2016):
Active and inactive are the calls of the source. Positions of bridges follow the written chain, without caps; N, C: chain ends. Non-standard residues stand in square brackets, D forms with d. Residues, ends and D or L forms follow the SMILES beside them. d1Nal = N[C@H](Cc1cccc2ccccc12)C(=O)O; d2Nal = N[C@H](Cc1ccc2ccccc2c1)C(=O)O; Dmt = Cc1cc(O)cc(C)c1C[C@H](N)C(=O)O

Legend:
[1] = biological target: Delta-type opioid receptor (Rattus norvegicus, UniProt P33533); test: Displacement of [3H][Ile5,6]deltorphin-2 from DOR in Wistar rat brain homogenates by liquid scintillation counting analysis; type: tissue-based
Sequence of Delta-type opioid receptor (Rattus norvegicus, UniProt P33533) (P33533 whole entry): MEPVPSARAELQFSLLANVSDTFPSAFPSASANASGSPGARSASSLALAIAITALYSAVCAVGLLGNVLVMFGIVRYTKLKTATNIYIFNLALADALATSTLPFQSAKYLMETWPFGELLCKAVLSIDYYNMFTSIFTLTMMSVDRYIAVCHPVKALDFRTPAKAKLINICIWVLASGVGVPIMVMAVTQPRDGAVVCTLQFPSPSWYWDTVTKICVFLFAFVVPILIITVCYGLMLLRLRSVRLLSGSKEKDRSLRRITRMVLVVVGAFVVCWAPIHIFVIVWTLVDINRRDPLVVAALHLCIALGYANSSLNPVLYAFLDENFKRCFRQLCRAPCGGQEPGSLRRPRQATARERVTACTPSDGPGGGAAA
Method in brief: (§1)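 Competition binding in brain membranes of adult male Wistar rats, [3H]DAMGO for MOR or [3H][Ile5,6]deltorphin-2 for DOR. IC50 from log dose-displacement curves, converted to Ki by Cheng-Prusoff. Mean ± SEM of three independent experiments in duplicate.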

Mu-type opioid receptor [2] = biological target: Mu-type opioid receptor (Rattus norvegicus, UniProt P33535); test: Displacement of [3H]DAMGO from MOR in Wistar rat brain homogenates by liquid scintillation counting analysis; type: tissue-based; method in brief: as §1
Sequence of Mu-type opioid receptor (Rattus norvegicus, UniProt P33535) (P33535 whole entry): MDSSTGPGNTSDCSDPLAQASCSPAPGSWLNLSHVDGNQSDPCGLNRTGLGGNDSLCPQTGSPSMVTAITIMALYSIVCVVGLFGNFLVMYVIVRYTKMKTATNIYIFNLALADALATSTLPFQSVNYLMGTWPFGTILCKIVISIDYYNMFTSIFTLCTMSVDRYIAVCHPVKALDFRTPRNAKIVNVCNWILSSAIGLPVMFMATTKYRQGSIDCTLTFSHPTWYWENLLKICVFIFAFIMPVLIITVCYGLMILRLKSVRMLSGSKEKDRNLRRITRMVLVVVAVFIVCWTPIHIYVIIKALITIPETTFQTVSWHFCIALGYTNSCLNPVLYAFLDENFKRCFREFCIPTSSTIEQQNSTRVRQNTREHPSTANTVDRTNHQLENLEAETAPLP

[3] = biological target: T1, Delta-type opioid receptor (Homo sapiens, UniProt P41143); test: Agonist activity at human recombinant DOR expressed in CHO cells assessed as calcium mobilization up to 1 uM by Fluo-4 AM based fluorescence analysis; type: functional, cell-based
T1 sequence (P41143 whole entry): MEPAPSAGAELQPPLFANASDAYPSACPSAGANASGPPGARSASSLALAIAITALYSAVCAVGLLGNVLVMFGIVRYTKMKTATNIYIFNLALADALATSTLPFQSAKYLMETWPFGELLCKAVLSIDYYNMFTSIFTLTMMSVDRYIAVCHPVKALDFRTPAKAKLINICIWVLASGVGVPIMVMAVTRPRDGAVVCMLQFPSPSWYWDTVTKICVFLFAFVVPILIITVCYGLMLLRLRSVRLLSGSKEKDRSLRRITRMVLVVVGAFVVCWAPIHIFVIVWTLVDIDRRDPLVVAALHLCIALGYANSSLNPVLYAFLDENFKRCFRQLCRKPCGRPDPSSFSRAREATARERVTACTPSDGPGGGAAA

[4] = biological target: T2, Kappa-type opioid receptor (Homo sapiens, UniProt P41145); test: Agonist activity at human recombinant KOR expressed in CHO cells assessed as calcium mobilization by Fluo-4 AM based fluorescence analysis; type: functional, cell-based
T2 sequence (P41145 whole entry): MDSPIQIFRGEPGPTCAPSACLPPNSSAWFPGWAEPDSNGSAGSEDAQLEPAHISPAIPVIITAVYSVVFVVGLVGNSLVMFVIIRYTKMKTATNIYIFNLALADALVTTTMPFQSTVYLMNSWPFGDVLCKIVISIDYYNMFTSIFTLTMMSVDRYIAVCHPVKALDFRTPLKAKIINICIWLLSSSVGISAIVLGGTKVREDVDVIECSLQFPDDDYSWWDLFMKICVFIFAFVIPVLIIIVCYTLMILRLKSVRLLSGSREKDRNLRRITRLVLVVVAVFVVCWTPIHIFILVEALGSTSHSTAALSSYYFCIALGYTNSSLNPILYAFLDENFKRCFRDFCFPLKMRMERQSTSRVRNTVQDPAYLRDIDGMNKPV
Method in brief: (§2)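 CHO cells stably co-expressing human recombinant KOR and C-terminally modified Gαqi5; calcium mobilization concentration-response curves. pEC50 from curve fitting with Hill coefficient; intrinsic activity α as ligand Emax over Emax of standard agonist dynorphin A. Mean ± SEM of at least 3 separate experiments, each in duplicate.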

Mus musculus [5] = test: Antinociceptive activity in BalbC albino mouse assessed as latency of jumping at 10 mg/kg, ip after 15 mins by hot-plate method; type: functional
[6] = biological target: Kappa-type opioid receptor (Cavia porcellus, UniProt P41144); test: Displacement of [3H]nor-BNI from KOR in Dunkin Hartley guinea pig brain homogenates by liquid scintillation counting analysis; type: tissue-based
Sequence of Kappa-type opioid receptor (Cavia porcellus, UniProt P41144) (P41144 whole entry): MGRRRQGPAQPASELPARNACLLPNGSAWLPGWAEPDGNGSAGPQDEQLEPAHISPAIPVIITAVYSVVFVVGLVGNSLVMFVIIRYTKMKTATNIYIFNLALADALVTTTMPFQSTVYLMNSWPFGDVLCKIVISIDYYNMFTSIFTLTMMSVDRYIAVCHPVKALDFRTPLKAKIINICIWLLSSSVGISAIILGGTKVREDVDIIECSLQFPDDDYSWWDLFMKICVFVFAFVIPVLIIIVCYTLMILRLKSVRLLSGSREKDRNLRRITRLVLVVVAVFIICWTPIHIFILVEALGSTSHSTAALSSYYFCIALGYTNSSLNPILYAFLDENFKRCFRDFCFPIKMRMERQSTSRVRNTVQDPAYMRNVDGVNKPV

[7] = Stability of compound in Wistar rat brain homogenate assessed as compound remaining after 90 mins by RP-HPLC analysis; type: ADME; details: read-out: Stability
Method in brief: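 Peptide incubated with Wistar rat brain homogenate at 37°C, sampled at 0, 7.5, 15, 22.5, 30 and 90 min; remaining intact peptide quantified by RP-HPLC peak area %; value is amount left at 90 min.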

[8] = Retention time of compound by RP-HPLC analysis; type: physicochemical
Mus musculus [9] = test: Antinociceptive activity in icv dosed BalbC albino mouse assessed as latency of jumping after 10 mins by hot-plate method; type: functional
Method in brief: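 Injection icv into left lateral ventricle (10 μL/animal) of hand-restrained mice; hot-plate test at 55 ± 0.5°C 10 min post-injection, jumping latency with 240 s cut-off. Response as %MPE = (t1 − t0)/(t2 − t0) × 100; ED50 by nonlinear regression; 7-10 animals per group.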

[10] = biological target: T2, Kappa-type opioid receptor; test: Agonist activity at human recombinant KOR expressed in CHO cells assessed as calcium mobilization by Fluo-4 AM based fluorescence analysis relative to DynA; type: functional, cell-based; method in brief: as §2
Mu-type opioid receptor [11] = biological target: Mu-type opioid receptor (Homo sapiens, UniProt P35372); test: Agonist activity at human recombinant MOR expressed in CHO cells assessed as calcium mobilization by Fluo-4 AM based fluorescence analysis; type: functional, cell-based
Sequence of Mu-type opioid receptor (Homo sapiens, UniProt P35372) (P35372 whole entry): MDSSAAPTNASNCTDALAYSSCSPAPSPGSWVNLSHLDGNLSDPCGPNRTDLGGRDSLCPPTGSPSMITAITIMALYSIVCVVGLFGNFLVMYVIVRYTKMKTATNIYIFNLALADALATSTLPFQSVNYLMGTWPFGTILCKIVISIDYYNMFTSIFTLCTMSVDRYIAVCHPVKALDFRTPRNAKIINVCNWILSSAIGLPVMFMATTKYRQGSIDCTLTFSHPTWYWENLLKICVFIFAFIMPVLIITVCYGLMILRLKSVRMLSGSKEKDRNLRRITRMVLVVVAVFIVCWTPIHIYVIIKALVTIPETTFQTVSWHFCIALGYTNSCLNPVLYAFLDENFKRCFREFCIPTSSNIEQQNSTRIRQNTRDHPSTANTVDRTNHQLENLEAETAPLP

Mus musculus [12] = test: Antinociceptive activity in BalbC albino mouse assessed as latency of jumping at 3 mg/kg, ip after 15 mins by hot-plate method; type: functional, organism-based
Mus musculus [13] = test: Antinociceptive activity in ip dosed BalbC albino mouse assessed as latency of jumping after 15 mins by hot-plate method; type: functional; details: for ED50: 0.25 h
Mus musculus [14] = test: Antinociceptive activity in BalbC albino mouse assessed as latency of jumping at 3 mg/kg, ip after 30 to 60 mins by hot-plate method; type: functional, organism-based
Method in brief: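 Time course after single ip dose of 3 mg/kg; hot-plate (55 ± 0.5°C) jump latency read at 15, 30, 45 and 60 min, 240 s cut-off. Expressed as %MPE from control, test and cut-off latencies; mean ± SEM, 7-10 mice per group, each tested once.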

[15] = biological target: T1, Delta-type opioid receptor; test: Agonist activity at human recombinant DOR expressed in CHO cells assessed as calcium mobilization by Fluo-4 AM based fluorescence analysis; type: functional, cell-based
[16] = biological target: T1, Delta-type opioid receptor; test: Agonist activity at human recombinant DOR expressed in CHO cells assessed as calcium mobilization by Fluo-4 AM based fluorescence analysis relative to DPDPE; type: functional, cell-based
Method in brief: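 CHO cells stably co-expressing human recombinant DOR and chimeric Gαqi5 (G66D variant); intracellular calcium rise measured across concentration-response curves. Agonist potency as pEC50; efficacy as intrinsic activity α, ratio of ligand Emax to standard agonist (DPDPE) Emax. Mean ± SEM, at least 3 separate experiments in duplicate.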

SMILES | Ki [1] [nM] | Ki (Mu-type opioid receptor [2]) [nM] | pEC50 [3] | EC50 [4] [nM] | Activity (Mus musculus [5]) [%] | Ki [6] [nM] | remaining at 1.5 h [7] [%] | Retention_time [8] [min] | ED50 (Mus musculus [9]) [µg] | Intrinsic activity [10] | EC50 (Mu-type opioid receptor [11]) [nM] | Activity (Mus musculus [12]) | Activity (Mus musculus [13]) | ED50 (Mus musculus [13]) [mg/kg] | Activity (Mus musculus [14]) | Emax [10] [%] | EC50 [15] [nM] | Intrinsic activity [16]
Cc1cc(O)cc(C)c1C[C@H](N)C(=O)N[C@@H]1CCCCNC(=O)C[C@@H](C(N)=O)NC(=O)[C@H](Cc2ccccc2)NC(=O)[C@@H](Cc2cccc3ccccc23)NC1=O | 9170 | 69.2 | inactive | 1290 | 17 | 56.6 | 93.8 | 16.21 | 0.714 | 0.43 | 20 |  |  |  |  |  |  | 
Cc1cc(O)cc(C)c1C[C@H](N)C(=O)N[C@@H]1CCCCNC(=O)C[C@@H](C(N)=O)NC(=O)[C@H](Cc2ccccc2)NC(=O)[C@@H](Cc2ccc3ccccc3c2)NC1=O | 4250 | 16.8 | inactive | 1700 | 24 | 751 | 85.4 | 16.38 | 0.533 | 0.31 | 11.5 |  |  |  |  |  |  | 
NC(=O)[C@@H]1CC(=O)NCCCC[C@@H](NC(=O)[C@@H](N)Cc2ccc(O)cc2)C(=O)N[C@@H](Cc2ccccc2)C(=O)N[C@@H](Cc2ccccc2)C(=O)N1 (H-Y[dK]FFD-NH2; lactam 2-5) | 171 | 0.35 |  | 6.61 | 88 | 1.12 | 96 | 20.5 | 0.05 | 1 | 2.04 | Active | Dose-dependent effect | < 0.01 | inactive | 106 |  | 
Cc1cc(O)cc(C)c1C[C@H](N)C(=O)N[C@@H]1CCCCNC(=O)C[C@@H](C(N)=O)NC(=O)[C@@H](Cc2cccc3ccccc23)NC(=O)[C@H](Cc2ccccc2)NC1=O (H-[Dmt][dK]F[d1Nal]D-NH2; lactam 2-5) | 51.2 | 0.25 |  | 41.7 | 82 | 1.78 | 96 | 16.02 | 0.06 | 0.74 | 5.62 | Active | Dose-dependent effect | 1.16 | inactive | 79 | 64.6 | 0.5
Cc1cc(O)cc(C)c1C[C@H](N)C(=O)N[C@@H]1CCCCNC(=O)C[C@@H](C(N)=O)NC(=O)[C@@H](Cc2ccc3ccccc3c2)NC(=O)[C@H](Cc2ccccc2)NC1=O (H-[Dmt][dK]F[d2Nal]D-NH2; lactam 2-5) | 110 | 0.44 |  | 102 | 55 | 1.02 | 95.6 | 16.1 | 0.08 | 0.44 | 3.63 | Active | Dose-dependent effect | 3.24 | inactive |  | 53.7 | 0.31
CC[C@H](C)[C@H](NC(=O)[C@H](CCCNC(=N)N)NC(=O)[C@H](CCCNC(=N)N)NC(=O)[C@H](CC(C)C)NC(=O)[C@H](Cc1ccccc1)NC(=O)CNC(=O)CNC(=O)[C@@H](N)Cc1ccc(O)cc1)C(=O)N[C@@H](CCCNC(=N)N)C(=O)N1CCC[C@H]1C(=O)N[C@@H](CCCCN)C(=O)N[C@@H](CC(C)C)C(=O)N[C@@H](CCCCN)C(=O)O [ANALOG OF DYNORPHIN A] |  |  |  |  |  |  |  |  |  |  |  |  |  |  |  |  |  | 0.99
NC(=O)[C@H](Cc1ccccc1)NC(=O)[C@H](Cc1ccccc1)NC(=O)[C@@H]1CCCN1C(=O)[C@@H](N)Cc1ccc(O)cc1 [ENDOMORPHIN 2] |  |  |  |  |  |  | 0.61 | 17.25 | 1.82 |  |  |  |  |  |  |  |  | 
